Experimental data taken from ChEMBL document CHEMBL4354863, “Discovery of Novel Allosteric Inhibitors of Deoxyhypusine Synthase” (J Med Chem, 2020).
pIC50: −log10 of the molar value.

target: T1, Deoxyhypusine synthase (Homo sapiens, UniProt P49366); assay: (§1) Inhibition of human N-terminal His6-tagged TEV protease site linked DHPS expressed in Escherichia coli BL21 (DE3) assessed as reduction in radiolabelled amino-butylidene incorporation in eIF5A using [3H]Spermidine trichloride as substrate after 90 to 120 mins in presence of eIF5A and 14 uM NAD+ by Topcount scintillation counting method
T1 sequence (P49366 whole entry): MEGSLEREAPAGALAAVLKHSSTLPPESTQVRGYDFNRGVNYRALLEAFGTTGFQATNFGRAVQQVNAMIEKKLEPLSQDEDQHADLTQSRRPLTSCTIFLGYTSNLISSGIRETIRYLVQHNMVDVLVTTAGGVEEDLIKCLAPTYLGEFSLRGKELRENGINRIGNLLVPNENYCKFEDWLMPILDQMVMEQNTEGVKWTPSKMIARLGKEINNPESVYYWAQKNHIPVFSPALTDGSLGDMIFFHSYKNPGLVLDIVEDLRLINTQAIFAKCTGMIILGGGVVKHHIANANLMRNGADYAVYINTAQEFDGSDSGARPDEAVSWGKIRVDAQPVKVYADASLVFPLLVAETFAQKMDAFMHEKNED
Summary of the method: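 Reaction run 120 min at room temperature, quenched with GC-7, and bound to streptavidin plates for 90–120 min. Plates washed and scintillation-counted. IC50 with 95% CI from nonlinear regression of percent inhibition.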

Row | pIC50 | SMILES
1 | 4.96 | NC(=O)c1ccc2cc(C(=O)Nc3cccc4[nH]ccc34)sc2c1
2 | 6.37 | N#Cc1ccc2cc(C(=O)Nc3cccc4[nH]ccc34)sc2c1
3 | 6.92 | O=C(Nc1cccc2[nH]ccc12)c1cc2ccc(Cl)cc2s1
4 | < 4.00 | O=C(Nc1cccc2[nH]ccc12)c1cc2cc(Br)ccc2s1
5 | 7.04 | O=C(Nc1cccc2[nH]ccc12)c1cc2ccc(I)cc2s1
6 | 7.21 | O=C(Nc1cccc2[nH]ccc12)c1cc2ccc(Br)cc2s1
7 | 5.27 | CC(C)(C)c1ccc2cc(C(=O)Nc3cccc4[nH]ccc34)sc2c1

Further lines, the compound ahead of its results:

Row | SMILES | pIC50
8 | N=C(N)NCCCCCCCN | 6.85
9 | O=C(Nc1cccc2[nH]ccc12)c1ccc2ccccc2c1 | < 4.00
10 | CC(C)(C)c1ccc(S(=O)(=O)Nc2cccc3[nH]ccc23)cc1 | < 4.00
11 | O=C(Nc1cccc2[nH]ccc12)c1cc2ccccc2o1 | < 4.00
12 | CC(C)(C)c1ccc(NC(=O)c2cccc3[nH]ccc23)cc1 | 4.00
13 | CC(C)(C)c1ccc(C(=O)Nc2cccc3[nH]ccc23)cc1 | 6.08
14 | CC(C)(C)c1ccc(C(=O)Nc2cccc3c2CCN3)cc1 | < 4.00
15 | CC(C)(C)c1ccc(C(=O)Nc2cccc3cn[nH]c23)cc1 | < 4.00
16 | O=C(Nc1cccc2[nH]ccc12)c1cc2ccccc2s1 | 5.64
17 | O=C(Nc1cccc2[nH]ccc12)c1cc2cccc(Br)c2s1 | < 4.00
18 | O=C(Nc1cccc2[nH]ccc12)c1ccccc1 | < 4.00
19 | CC(C)(C)c1ccc(NC(=O)Nc2cccc3[nH]ccc23)cc1 | < 4.00
20 | CC(C)(C)c1ccc(C(=O)Nc2cccc3[nH]ncc23)cc1 | 4.66
21 | CC(C)(C)c1ccc(C(=O)Nc2cccc3c2CC(=O)N3)cc1 | 4.38

target: T1, Deoxyhypusine synthase; assay: as §1, with “Competitive inhibition” for “Inhibition”, “using 2 uM of” for “using”, “250” for “14”
Summary of the method: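 Human DHPS (His-tagged, tag removed with TEV, purified by Ni-affinity and size exclusion), 24 nM, with 1 µM eIF5A, 2 µM [³H]-spermidine (38.5 Ci/mmol) and 250 µM NAD⁺ (×18 Km). Reaction run 120 min at room temperature, stopped with GC-7, and captured on streptavidin plates for 90–120 min. Plates washed with PBS and counted by scintillation. IC50 from nonlinear regression of percent inhibition.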

Row | pIC50 | SMILES
22 | 6.30 | N=C(N)NCCCCCCCN
23 | 4.42 | CC(C)(C)c1ccc(C(=O)Nc2cccc3[nH]ccc23)cc1
24 | 4.25 | O=C(Nc1cccc2[nH]ccc12)c1cc2ccc(Br)cc2s1

target: T1, Deoxyhypusine synthase; assay: as §1, with “Competitive inhibition” for “Inhibition”, “using 100 uM of” for “using”
Summary of the method: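 Human DHPS expressed in E. coli, Ni-affinity purified, His-tag removed by TEV protease, then size-exclusion purified; 24 nM enzyme. Run with 1 µM eIF5A, 14 µM NAD+, 100 µM [3H]-spermidine (high-spermidine condition), 1 mM DTT, 50 mM Tris-HCl pH 8.0, 120 min at room temperature. Stopped with GC-7, captured on streptavidin plates, PBS-washed, scintillation counted. IC50 from nonlinear regression, 95% CI.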

Row | pIC50 | SMILES
25 | 5.16 | O=C(Nc1cccc2[nH]ccc12)c1cc2ccc(Br)cc2s1
